{
  "source": "ChEMBL document CHEMBL4261600",
  "about": "(Eur J Med Chem, 2018)",
  "key": {"[1]": {"target": "Cyclin-dependent kinase 7 (Homo sapiens) (UniProt P50613)", "test": "Inhibition of CDK7 in human MV4-11 cells assessed as decrease in RNA polymerase 2 phosphorylation at Ser 5 residues up to 3 uM after 2 hrs by immunoblotting analysis", "assay_type": "cell-based"}, "[2]": {"test": "AUC (0 to t) in Sprague-Dawley rat at 20 mg/kg, po by LC-MS/MS analysis", "assay_type": "ADME, organism-based", "settings": "in vivo", "in_short": "(§1)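 Non-compartmental PK. Male SD rats 190-210 g, mice and beagle dogs acclimatized one week, fasted 12 h with water, split into iv and po groups (mice 48, rats 6, dogs 6). iv 3/3/2 mg/kg (mice/rats/dogs); po 10/20/10 mg/kg; vehicle DMSO in 5% glucose water. Blood at 2 or 5 to 720 min; plasma protein-precipitated with methanol, caffeine internal standard, LC-MS/MS.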"}, "[3]": {"test": "AUC (0 to infinity) in Sprague-Dawley rat at 20 mg/kg, po by LC-MS/MS analysis", "assay_type": "ADME, organism-based", "set-up": "dose 20 mg/kg, route oral, time infinity", "settings": "in vivo", "in_short": "as §1"}, "[4]": {"tested_on": "MV4-11", "test": "Antitumor activity against human MV4-11 cells xenografted in nu/nu mouse assessed as tumor growth inhibition at 10 to 30 mg/kg, po administered via gavage for 2 weeks measured every day during compound dosing", "assay_type": "functional, organism-based", "in_short": "(§2)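 Female nu/nu mice, five weeks old, implanted subcutaneously in the right flank with 5 million MV4-11 cells in PBS/Matrigel 1:1. Daily oral gavage in 0.5% methylcellulose/0.4% Tween80 started at tumor volume 200–400 mm³, 10, 20 or 30 mg/kg/day or vehicle, 5 mice per group. Tumor volume (W²×L)/2 and body weight measured daily; mean ± SEM.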"}, "[5]": {"target": "Bone morphogenetic protein receptor type-1B (Homo sapiens) (UniProt O00238)", "sequence (O00238 whole entry, the tested form may be a part)": "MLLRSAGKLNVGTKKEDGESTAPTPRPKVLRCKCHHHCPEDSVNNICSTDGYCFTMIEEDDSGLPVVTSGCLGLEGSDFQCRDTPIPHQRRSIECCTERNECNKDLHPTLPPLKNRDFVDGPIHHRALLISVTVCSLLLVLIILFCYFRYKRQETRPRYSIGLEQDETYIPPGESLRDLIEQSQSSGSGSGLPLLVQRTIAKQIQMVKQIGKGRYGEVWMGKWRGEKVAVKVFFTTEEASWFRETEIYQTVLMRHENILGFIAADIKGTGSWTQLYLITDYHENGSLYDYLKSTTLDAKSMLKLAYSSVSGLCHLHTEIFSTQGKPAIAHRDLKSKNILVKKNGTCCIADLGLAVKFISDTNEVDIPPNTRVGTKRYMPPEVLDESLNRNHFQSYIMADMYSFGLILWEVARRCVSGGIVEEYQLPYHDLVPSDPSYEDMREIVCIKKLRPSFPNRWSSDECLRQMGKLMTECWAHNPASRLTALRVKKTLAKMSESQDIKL", "test": "Binding affinity to wild-type human partial length BMPR1B (D178 to L502 residues) expressed in mammalian expression system assessed as remaining unbound target protein level at 1000 nM by Kinomescan method relative to control"}, "[6]": {"target": "Calcium/calmodulin-dependent protein kinase type 1B (Homo sapiens) (UniProt Q6P2M8)", "sequence (Q6P2M8 whole entry, the tested form may be a part)": "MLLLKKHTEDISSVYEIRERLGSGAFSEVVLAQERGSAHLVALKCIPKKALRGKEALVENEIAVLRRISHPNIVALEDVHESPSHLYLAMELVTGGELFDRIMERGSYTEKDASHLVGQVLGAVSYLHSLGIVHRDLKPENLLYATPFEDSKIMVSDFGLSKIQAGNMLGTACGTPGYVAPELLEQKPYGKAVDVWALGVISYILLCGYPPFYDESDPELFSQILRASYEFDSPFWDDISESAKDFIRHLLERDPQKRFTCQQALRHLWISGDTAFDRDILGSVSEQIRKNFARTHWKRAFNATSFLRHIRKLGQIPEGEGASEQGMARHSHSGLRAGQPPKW", "test": "Binding affinity to wild-type human partial length CAMK1B (W9 to A311 residues) expressed in mammalian expression system assessed as remaining unbound target protein level at 1000 nM by Kinomescan method relative to control", "in_short": "(§3)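 Profiled in a KINOMEscan binding panel with the inhibitor at a single concentration of 1 μM. Binding to each kinase was read out as percent of control, relative to a DMSO control. Strong binders were defined as those with a percent control value below 1.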"}, "[7]": {"target": "Serine/threonine-protein kinase DCLK3 (Homo sapiens) (UniProt Q9C098)", "test": "Binding affinity to wild-type human partial length DCAMKL3 (E140 to V628 residues) expressed in bacterial expression system assessed as remaining unbound target protein level at 1000 nM by Kinomescan method relative to control"}, "[8]": {"target": "Serine/threonine-protein kinase 17B (Homo sapiens) (UniProt O94768)", "sequence (O94768 whole entry, the tested form may be a part)": "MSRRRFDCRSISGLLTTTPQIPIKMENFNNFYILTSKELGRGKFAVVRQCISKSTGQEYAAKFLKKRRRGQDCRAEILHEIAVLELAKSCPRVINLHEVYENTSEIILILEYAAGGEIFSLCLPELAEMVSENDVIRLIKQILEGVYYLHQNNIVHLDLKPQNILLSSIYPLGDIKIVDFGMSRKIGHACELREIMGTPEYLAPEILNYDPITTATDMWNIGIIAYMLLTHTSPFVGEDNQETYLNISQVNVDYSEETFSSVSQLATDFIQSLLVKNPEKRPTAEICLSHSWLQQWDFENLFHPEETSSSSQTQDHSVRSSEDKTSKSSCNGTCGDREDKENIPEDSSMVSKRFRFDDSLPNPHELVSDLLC", "test": "Binding affinity to wild-type human full length DRAK2 (M1 to C372 residues) expressed in bacterial expression system assessed as remaining unbound target protein level at 1000 nM by Kinomescan method relative to control", "in_short": "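Single-point competition binding screen across a panel of 468 kinases and mutants, with the inhibitor at 1 μM. Binding is read out as percent of a DMSO control, and targets below 1 percent control were classed as strong binders.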"}, "[9]": {"target": "Ephrin type-A receptor 5 (Homo sapiens) (UniProt P54756)", "test": "Binding affinity to wild-type human partial length EPHA5 (T627 to V930 residues) expressed in bacterial expression system assessed as remaining unbound target protein level at 1000 nM by Kinomescan method relative to control"}, "[10]": {"tested_on": "Receptor-type tyrosine-protein kinase FLT3 (Homo sapiens), P36888 [D835V]", "test": "Binding affinity to human partial length FLT3 D835V mutant (V592 to Y969 residues) expressed in bacterial expression system assessed as remaining unbound target protein level at 1000 nM by Kinomescan method relative to control", "in_short": "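KINOMEscan competition-binding profiling across the panel of 468 kinases and mutants, with inhibitor tested at 1 μM. Binding is expressed as percent of control, with DMSO as the reference control.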"}, "[11]": {"target": "Tyrosine-protein kinase JAK2 (Homo sapiens) (UniProt O60674)", "test": "Binding affinity to wild-type human partial length JAK2 JH1 catalytic domain (A829 to G1132 residues) expressed in mammalian expression system assessed as remaining unbound target protein level at 1000 nM by Kinomescan method relative to control"}, "[12]": {"target": "Mitogen-activated protein kinase kinase kinase kinase 2 (Homo sapiens) (UniProt Q12851)", "sequence (Q12851 whole entry, the tested form may be a part)": "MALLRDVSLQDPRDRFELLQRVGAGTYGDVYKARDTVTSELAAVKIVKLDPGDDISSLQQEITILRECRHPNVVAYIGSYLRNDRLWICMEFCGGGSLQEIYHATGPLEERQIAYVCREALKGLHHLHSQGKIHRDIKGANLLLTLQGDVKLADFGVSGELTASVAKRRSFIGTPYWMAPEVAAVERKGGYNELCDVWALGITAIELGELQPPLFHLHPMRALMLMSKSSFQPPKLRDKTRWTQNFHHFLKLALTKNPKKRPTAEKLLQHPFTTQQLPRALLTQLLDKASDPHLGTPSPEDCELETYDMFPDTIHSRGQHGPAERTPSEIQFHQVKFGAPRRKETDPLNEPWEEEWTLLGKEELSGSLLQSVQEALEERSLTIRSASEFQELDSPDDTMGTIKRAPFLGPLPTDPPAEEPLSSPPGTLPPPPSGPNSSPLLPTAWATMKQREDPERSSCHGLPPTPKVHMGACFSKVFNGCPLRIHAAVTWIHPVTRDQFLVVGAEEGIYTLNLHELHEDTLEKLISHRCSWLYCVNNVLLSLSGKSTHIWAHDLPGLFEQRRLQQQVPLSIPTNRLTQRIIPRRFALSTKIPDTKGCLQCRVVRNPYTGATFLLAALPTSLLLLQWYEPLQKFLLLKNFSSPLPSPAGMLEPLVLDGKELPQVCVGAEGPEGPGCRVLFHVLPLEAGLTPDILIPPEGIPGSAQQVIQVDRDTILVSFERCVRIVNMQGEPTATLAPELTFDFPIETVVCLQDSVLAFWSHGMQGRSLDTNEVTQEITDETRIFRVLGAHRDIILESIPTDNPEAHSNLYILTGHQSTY", "test": "Binding affinity to wild-type human partial length MAP4K2 (M1 to G318 residues) expressed in mammalian expression system assessed as remaining unbound target protein level at 1000 nM by Kinomescan method relative to control", "in_short": "(§4)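 KINOMEscan binding panel of 468 kinases/mutants. Inhibitor was tested at a single concentration of 1 μM. Binding is reported as percent of control, defined relative to a DMSO control.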"}, "[13]": {"target": "Microtubule-associated serine/threonine-protein kinase 1 (Homo sapiens) (UniProt Q9Y2H9)", "sequence (Q9Y2H9 whole entry, looked up, the tested form may be a part)": "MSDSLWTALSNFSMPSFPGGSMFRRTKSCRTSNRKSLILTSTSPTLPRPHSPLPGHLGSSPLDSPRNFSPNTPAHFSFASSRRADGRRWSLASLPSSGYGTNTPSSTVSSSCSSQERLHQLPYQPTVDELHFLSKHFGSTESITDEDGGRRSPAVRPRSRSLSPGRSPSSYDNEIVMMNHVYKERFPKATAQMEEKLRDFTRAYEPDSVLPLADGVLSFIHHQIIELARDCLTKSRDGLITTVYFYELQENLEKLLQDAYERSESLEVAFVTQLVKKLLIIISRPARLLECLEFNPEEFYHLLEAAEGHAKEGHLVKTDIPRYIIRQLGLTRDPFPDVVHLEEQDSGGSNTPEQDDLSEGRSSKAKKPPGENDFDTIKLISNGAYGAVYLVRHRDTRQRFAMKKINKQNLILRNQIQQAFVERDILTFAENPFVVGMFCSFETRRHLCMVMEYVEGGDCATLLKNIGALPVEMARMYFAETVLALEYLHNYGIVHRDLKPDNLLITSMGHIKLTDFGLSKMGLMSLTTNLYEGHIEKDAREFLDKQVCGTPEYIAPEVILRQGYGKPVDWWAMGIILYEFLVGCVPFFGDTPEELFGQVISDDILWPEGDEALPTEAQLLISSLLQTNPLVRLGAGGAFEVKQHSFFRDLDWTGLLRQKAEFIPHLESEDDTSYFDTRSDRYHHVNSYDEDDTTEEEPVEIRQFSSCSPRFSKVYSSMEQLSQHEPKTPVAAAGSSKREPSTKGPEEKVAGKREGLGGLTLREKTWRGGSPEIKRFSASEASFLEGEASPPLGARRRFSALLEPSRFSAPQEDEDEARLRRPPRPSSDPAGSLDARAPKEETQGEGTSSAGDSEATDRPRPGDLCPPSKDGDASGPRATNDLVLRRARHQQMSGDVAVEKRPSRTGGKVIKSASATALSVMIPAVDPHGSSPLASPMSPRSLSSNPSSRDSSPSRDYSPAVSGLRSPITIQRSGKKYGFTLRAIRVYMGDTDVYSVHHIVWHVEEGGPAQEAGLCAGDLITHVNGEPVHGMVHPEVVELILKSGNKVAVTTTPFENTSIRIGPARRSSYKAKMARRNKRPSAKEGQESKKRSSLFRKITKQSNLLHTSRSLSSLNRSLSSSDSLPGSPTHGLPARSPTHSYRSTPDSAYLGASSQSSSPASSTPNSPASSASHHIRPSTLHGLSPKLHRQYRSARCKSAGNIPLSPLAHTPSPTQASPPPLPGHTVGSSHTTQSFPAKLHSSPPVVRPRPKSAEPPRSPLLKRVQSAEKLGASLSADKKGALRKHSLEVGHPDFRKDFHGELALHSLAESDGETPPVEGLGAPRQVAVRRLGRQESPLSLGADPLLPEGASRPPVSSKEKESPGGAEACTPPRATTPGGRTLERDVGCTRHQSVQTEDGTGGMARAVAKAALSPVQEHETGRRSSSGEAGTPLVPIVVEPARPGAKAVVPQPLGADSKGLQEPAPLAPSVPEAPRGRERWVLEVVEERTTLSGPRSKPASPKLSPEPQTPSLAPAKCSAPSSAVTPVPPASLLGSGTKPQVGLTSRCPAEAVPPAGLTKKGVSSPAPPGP", "test": "Binding affinity to wild-type human partial length MAST1 (S346 to V730 residues) expressed in mammalian expression system assessed as remaining unbound target protein level at 1000 nM by Kinomescan method relative to control"}, "[14]": {"target": "Dual specificity mitogen-activated protein kinase kinase 5 (Homo sapiens) (UniProt Q13163)", "sequence (Q13163 whole entry, the tested form may be a part)": "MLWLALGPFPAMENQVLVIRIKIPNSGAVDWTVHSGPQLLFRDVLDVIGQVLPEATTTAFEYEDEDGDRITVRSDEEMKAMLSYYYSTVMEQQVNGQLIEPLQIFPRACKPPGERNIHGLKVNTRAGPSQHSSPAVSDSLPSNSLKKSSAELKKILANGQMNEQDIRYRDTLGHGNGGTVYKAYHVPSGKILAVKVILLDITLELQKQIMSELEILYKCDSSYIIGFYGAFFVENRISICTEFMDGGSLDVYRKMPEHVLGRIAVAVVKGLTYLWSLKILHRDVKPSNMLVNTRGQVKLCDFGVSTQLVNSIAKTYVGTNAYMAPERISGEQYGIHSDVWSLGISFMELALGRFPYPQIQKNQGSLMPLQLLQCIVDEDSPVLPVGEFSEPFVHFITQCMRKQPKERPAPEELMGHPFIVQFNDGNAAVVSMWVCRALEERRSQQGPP", "test": "Binding affinity to wild-type human partial length MEK5 (L98 to P448 residues) expressed in mammalian expression system assessed as remaining unbound target protein level at 1000 nM by Kinomescan method relative to control", "in_short": "as §4"}, "[15]": {"target": "Phosphatidylinositol 4-kinase beta (Homo sapiens) (UniProt Q9UBF8)", "test": "Binding affinity to wild-type human full length PIK4CB (M1 to M828 residues) expressed in mammalian expression system assessed as remaining unbound target protein level at 1000 nM by Kinomescan method relative to control", "in_short": "as §3"}, "[16]": {"target": "Serine/threonine-protein kinase pim-3 (Homo sapiens) (UniProt Q86V86)", "test": "Binding affinity to wild-type human partial length PIM3 (G16 to A317 residues) expressed in bacterial expression system assessed as remaining unbound target protein level at 1000 nM by Kinomescan method relative to control"}, "[17]": {"target": "Ribosomal protein S6 kinase alpha-4 (Homo sapiens) (UniProt O75676)", "sequence (O75676 whole entry, looked up, the tested form may be a part)": "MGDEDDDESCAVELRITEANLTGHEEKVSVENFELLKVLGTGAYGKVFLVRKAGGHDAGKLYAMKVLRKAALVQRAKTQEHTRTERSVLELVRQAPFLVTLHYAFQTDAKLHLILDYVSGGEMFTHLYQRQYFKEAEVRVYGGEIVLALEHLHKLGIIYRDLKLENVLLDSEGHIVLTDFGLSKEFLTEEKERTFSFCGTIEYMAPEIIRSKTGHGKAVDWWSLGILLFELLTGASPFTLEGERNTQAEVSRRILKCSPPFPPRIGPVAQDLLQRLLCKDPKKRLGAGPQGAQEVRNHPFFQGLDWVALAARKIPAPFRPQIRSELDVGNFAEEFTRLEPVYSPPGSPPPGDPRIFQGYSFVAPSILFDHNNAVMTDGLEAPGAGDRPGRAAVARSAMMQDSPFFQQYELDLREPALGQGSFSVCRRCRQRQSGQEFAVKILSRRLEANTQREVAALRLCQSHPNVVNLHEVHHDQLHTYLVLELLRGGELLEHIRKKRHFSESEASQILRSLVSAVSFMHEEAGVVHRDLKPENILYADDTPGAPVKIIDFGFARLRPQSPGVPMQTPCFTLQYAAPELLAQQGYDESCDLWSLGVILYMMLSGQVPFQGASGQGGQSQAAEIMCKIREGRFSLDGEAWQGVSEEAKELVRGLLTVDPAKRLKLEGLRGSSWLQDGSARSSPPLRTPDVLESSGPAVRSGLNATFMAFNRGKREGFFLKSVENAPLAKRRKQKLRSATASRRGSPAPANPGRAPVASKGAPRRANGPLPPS", "test": "Binding affinity to wild-type human partial length N-terminal RPS6KA4 kinase domain 1 expressed in bacterial expression system assessed as remaining unbound target protein level at 1000 nM by Kinomescan method relative to control"}, "[18]": {"target": "Serine/threonine-protein kinase TAO2 (Homo sapiens) (UniProt Q9UL54)", "test": "Binding affinity to wild-type human partial length TAOK2 (M1 to A320 residues) expressed in mammalian expression system assessed as remaining unbound target protein level at 1000 nM by Kinomescan method relative to control"}, "[19]": {"target": "Non-receptor tyrosine-protein kinase TYK2 (Homo sapiens) (UniProt P29597)", "test": "Binding affinity to wild-type human partial length TYK2 JH1 catalytic domain (V877 to C1187 residues) expressed in mammalian expression system assessed as remaining unbound target protein level at 1000 nM by Kinomescan method relative to control"}, "[20]": {"tested_on": "MV4-11", "test": "Antitumor activity against human MV4-11 cells xenografted in nu/nu mouse assessed as tumor growth inhibition at 10 mg/kg, po administered via gavage for 21 days measured on day 21 post last dose", "assay_type": "functional, organism-based", "in_short": "as §2"}},
  "note": "Calls of active or inactive are those of the source.",
  "data": [
    {"smiles": "COCCN[C@H]1CC[C@H](Nc2cc(-c3csc(NCC4(C#N)CCOCC4)n3)c(Cl)cn2)CC1", "values": [
      {"measurement": "inhibition", "setting": "[1]", "result": "inactive"},
      {"measurement": "AUC(0-t)", "setting": "[2]", "result": 1.78, "unit": "µg·h/mL"},
      {"measurement": "AUC(0-inf)", "setting": "[3]", "result": 1.99, "unit": "µg·h/mL"},
      {"measurement": "TGI", "setting": "[4]", "result": "Active"},
      {"measurement": "Activity", "setting": "[5]", "result": 84, "unit": "%"},
      {"measurement": "Activity", "setting": "[6]", "result": 97, "unit": "%"},
      {"measurement": "Activity", "setting": "[7]", "result": 97, "unit": "%"},
      {"measurement": "Activity", "setting": "[8]", "result": 89, "unit": "%"},
      {"measurement": "Activity", "setting": "[9]", "result": 97, "unit": "%"},
      {"measurement": "Activity", "setting": "[10]", "result": 88, "unit": "%"},
      {"measurement": "Activity", "setting": "[11]", "result": 85, "unit": "%"},
      {"measurement": "Activity", "setting": "[12]", "result": 56, "unit": "%"},
      {"measurement": "Activity", "setting": "[13]", "result": 88, "unit": "%"},
      {"measurement": "Activity", "setting": "[14]", "result": 81, "unit": "%"},
      {"measurement": "Activity", "setting": "[15]", "result": 100, "unit": "%"},
      {"measurement": "Activity", "setting": "[16]", "result": 65, "unit": "%"},
      {"measurement": "Activity", "setting": "[17]", "result": 92, "unit": "%"},
      {"measurement": "Activity", "setting": "[18]", "result": 60, "unit": "%"},
      {"measurement": "Activity", "setting": "[19]", "result": 90, "unit": "%"},
      {"measurement": "TGI", "setting": "[20]", "result": "inactive"}
    ]}
  ]
}
